Assay results published in ChEMBL document CHEMBL4011632, “Design, Synthesis, and Evaluation of Thiazolidine-2,4-dione Derivatives as a Novel Class of Glutaminase Inhibitors” (J Med Chem, 2017).

Columns and labels:
ASPC1 [1] = test: Anticlonogenic activity against human Aspc-1 cells at 10 uM after 21 days by crystal violet staining based assay relative to control; type: functional; conditions: ASPC1, 504 h
Outline: (§1)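 Anchorage-dependent colony formation: AsPC-1 cells seeded at 1000 cells/well in six-well plates and treated with compound. Colony formation is expressed as percent of vehicle treatment. Mean ± SD from at least three independent experiments, each in duplicate.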

[2] = target: T1, Glutaminase kidney isoform, mitochondrial (Homo sapiens, UniProt O94925); test: Inhibition of recombinant human MCF7 cells derived His-tagged GAC (L123 to S598 residues) expressed in Escherichia coli C41(DE3)pLysS using glutamine as substrate preincubated for 10 mins followed by substrate addition measured after 60 mins by glutamate dehydrogenase coupled enzyme assay
T1 sequence (O94925 whole entry): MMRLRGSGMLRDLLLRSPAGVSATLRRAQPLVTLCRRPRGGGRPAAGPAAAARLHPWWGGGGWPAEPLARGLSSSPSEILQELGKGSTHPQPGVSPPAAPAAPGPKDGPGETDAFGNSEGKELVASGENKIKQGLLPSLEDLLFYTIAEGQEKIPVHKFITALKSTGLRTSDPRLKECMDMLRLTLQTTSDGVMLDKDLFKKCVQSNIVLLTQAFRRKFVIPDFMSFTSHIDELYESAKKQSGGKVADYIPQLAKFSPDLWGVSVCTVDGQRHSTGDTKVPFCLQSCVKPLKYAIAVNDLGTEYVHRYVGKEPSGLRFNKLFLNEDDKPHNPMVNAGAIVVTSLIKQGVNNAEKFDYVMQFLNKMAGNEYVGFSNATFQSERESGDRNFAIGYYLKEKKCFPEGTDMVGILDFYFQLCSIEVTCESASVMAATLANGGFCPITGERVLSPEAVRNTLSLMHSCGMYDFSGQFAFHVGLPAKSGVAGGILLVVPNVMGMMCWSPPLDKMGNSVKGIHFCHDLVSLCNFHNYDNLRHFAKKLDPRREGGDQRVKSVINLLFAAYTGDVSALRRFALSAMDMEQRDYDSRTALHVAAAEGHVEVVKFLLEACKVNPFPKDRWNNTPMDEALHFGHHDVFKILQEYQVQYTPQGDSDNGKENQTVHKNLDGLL
Outline: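 Human GAC cloned from MCF7 cDNA into pET28a(+) as a His-tagged construct. Expressed in E. coli C41(DE3)pLysS in Terrific Broth with kanamycin, induced with 1 mM IPTG for 6 h at 25 °C. Purified on Ni2+ resin with 500 mM imidazole elution and exchanged into 50 mM NaH2PO4, 50 mM Tris-HCl pH 8.0, 2 mM DTT, 50% glycerol. Activity measured by two-step glutaminase assay.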

[3] = target: T1, Glutaminase kidney isoform, mitochondrial; test: Inhibition of recombinant human His-tagged KGA (L123 to L669 residues) expressed in Escherichia coli BL21(DE3)pLysS using glutamine substrate preincubated for 10 mins followed by substrate addition measured after 60 mins by glutamate dehydrogenase coupled enzyme assay
Homo sapiens = species: Homo sapiens; test: Selectivity index, ratio of IC50 for recombinant human His-tagged GAB (P56-V602 residues) expressed in Escherichia coli C41(DE3)pLysS to IC50 for recombinant human His-tagged KGA (L123 to L669 residues) expressed in Escherichia coli BL21(DE3)pLysS
ASPC1 [4] = test: Growth inhibition of human Aspc-1 cells after 72 hrs by MTS assay; type: functional, cell-based; conditions: ASPC1, 72 h
Outline: (§2)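 Growth inhibition by MTS viability read-out. Cells seeded in 96-well plates at 4000/well (AsPC-1) or 8500/well (MDA-MB-231). Mean ± SD from at least three independent experiments, each in duplicate.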

[5] = target: T2, Glutaminase liver isoform, mitochondrial (Homo sapiens, UniProt Q9UI32); test: Inhibition of recombinant human His-tagged GAB (P56 to V602 residues) expressed in Escherichia coli C41(DE3)pLysS using glutamine as substrate preincubated for 10 mins followed by substrate addition measured after 60 mins by glutamate dehydrogenase coupled enzyme assay
T2 sequence (Q9UI32 whole entry): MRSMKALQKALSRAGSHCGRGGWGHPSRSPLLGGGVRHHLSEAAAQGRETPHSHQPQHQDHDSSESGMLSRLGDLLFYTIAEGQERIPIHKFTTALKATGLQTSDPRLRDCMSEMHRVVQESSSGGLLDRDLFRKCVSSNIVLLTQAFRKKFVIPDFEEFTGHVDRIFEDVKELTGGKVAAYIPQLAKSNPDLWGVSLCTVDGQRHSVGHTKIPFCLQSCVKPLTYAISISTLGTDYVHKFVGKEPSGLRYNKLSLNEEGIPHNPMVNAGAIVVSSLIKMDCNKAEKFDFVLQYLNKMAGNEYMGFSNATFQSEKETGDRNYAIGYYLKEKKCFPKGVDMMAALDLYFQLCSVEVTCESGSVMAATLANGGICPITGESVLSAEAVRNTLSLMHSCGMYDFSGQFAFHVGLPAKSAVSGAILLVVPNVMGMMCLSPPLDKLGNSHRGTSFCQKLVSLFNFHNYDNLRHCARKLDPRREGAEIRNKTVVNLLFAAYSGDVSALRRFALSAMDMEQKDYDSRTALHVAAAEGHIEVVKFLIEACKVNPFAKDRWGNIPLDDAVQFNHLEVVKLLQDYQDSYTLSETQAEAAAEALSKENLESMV

ASPC1 [6] = test: Anticlonogenic activity against human Aspc-1 cells at 2 uM after 21 days by crystal violet staining based assay relative to control; type: functional; conditions: ASPC1, 504 h; outline: as §1
MDA-MB-231 = test: Growth inhibition of human MDA-MB-231 cells after 72 hrs by MTS assay; type: functional, cell-based; conditions: MDA-MB-231, 72 h; outline: as §2
ASPC1 [7] = test: Synergistic cytotoxicity against human Aspc-1 cells assessed as reduction in cell viability at ED50 in presence of doxorubicin by MTS assay; type: functional
Outline: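 AsPC-1 cells treated with compound combinations and viability read by MTS. Combination index at ED50, ED75 and ED90 calculated by the Chou−Talalay method. CI = 1 additive, <1 synergism, >1 antagonism. Representative of three independent experiments.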

[8] = Inhibition of recombinant human His-tagged KGA R387L mutant expressed in Escherichia coli BL21(DE3)pLysS using glutamine substrate preincubated for 10 mins followed by substrate addition measured after 60 mins
[9] = Inhibition of recombinant human His-tagged KGA R387A mutant expressed in Escherichia coli BL21(DE3)pLysS using glutamine substrate preincubated for 10 mins followed by substrate addition measured after 60 mins

IC50 [2]	IC50 [3]	Ratio IC50 (Homo sapiens)	IC50 (ASPC1 [4])	IC50 [5]	IC50 (MDA-MB-231)	IC50 [8]	IC50 [9]	SMILES	inhibition at 10 µM (ASPC1 [1])	inhibition at 2 µM (ASPC1 [6])	CI (ASPC1 [7])
0.049 µM	0.05 µM	2	14.8 µM	0.102 µM	28.7 µM	–	–	O=C1NC(=O)/C(=C/c2ccc(-c3ccc(-n4c(-c5cccs5)cc(/C=C5\SC(=O)NC5=O)c4-c4cccs4)cc3)cc2)S1	87%	64%	0.45 - 0.68
0.381 µM	0.102 µM	12	34.5 µM	1.19 µM	42 µM	1.27 µM	> 50 µM	Cc1cc(/C=C2\SC(=O)NC2=O)c(C)n1-c1ccc(-c2ccc(/C=C3\SC(=O)NC3=O)cc2)cc1	59%	13%	0.45 - 0.68
0.255 µM	0.057 µM	74	> 50 µM	4.19 µM	> 50 µM	0.77 µM	10.9 µM	Cc1cc(/C=C2\SC(=O)NC2=O)c(C)n1-c1ccc(-c2ccc(/C=C3\SC(=O)NC3=O)c(Cl)c2)cc1	51%	18%	–
